According to ChEMBL document CHEMBL3526009, “Breast cancer resistance protein (ABCG2) determines distribution of genistein phase II metabolites: reevaluation of the roles of ABCG2 in the disposition of genistein” (Drug Metab Dispos, 2012):

What was measured:
[1] = Stability in potassium phosphate buffer at pH 7.4 up to 4 hrs; format: physicochemical; settings: pH 7.4, 4 h
How it was run: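 Negative control run under the blood-incubation conditions but in 50 mM potassium phosphate buffer, pH 7.4, instead of blood. Genistein glucuronides (G-7-G plus G-4′-G, with aglycone) or sulfates (G-7-S plus G-4′-S, with aglycone) held at 37°C in a shaking water bath up to 4 h. Sampled at 0, 60, 120 and 240 min and read by UPLC-MS/MS.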

[2] = Biliary excretion in wild-type FVB mouse treated with genistein measured after 2.5 hrs post intestinal perfusion by UPLC-MS/MS analysis; format: ADME, Bile; settings: in vivo, other
How it was run: (§1)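 Gallbladder bile taken after 2.5 h of simultaneous small intestine/colon perfusion with 10 μM genistein (HBSS pH 7.4, 0.191 ml/min) in FVB or Bcrp1(−/−) mice (n = 4). Bile diluted 20-fold in HBSS, daidzein internal standard in acetonitrile added, dried and reconstituted. Genistein and conjugates quantified by UPLC-MS/MS.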

[3] = Biliary excretion in BCRP-/- mouse treated with genistein measured after 2.5 hrs post intestinal perfusion by UPLC-MS/MS analysis; format: ADME, Bile; settings: in vivo, other; how it was run: as §1
[4] = system: Blood; test: Stability in Wistar rat blood at 3 uM up to 4 hrs by UPLC-MS/MS analysis; format: ADME, tissue-based
How it was run: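 Genistein glucuronide mixture (G-7-G plus G-4′-G, 3 μM) with 3.8 μM genistein incubated in fresh rat whole blood, 37°C shaking water bath. Sampled at 0, 60, 120 and 240 min. Reaction stopped with acetonitrile containing daidzein internal standard. Genistein and conjugates quantified by UPLC-MS/MS using multiple reaction monitoring. n = 3.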

Stability [1]: Stable | Drug excretion [2]: metabolite_detected | Drug excretion [3]: metabolite_detected | Stability [4]: Stable
Structure (SMILES): O=C(O)[C@H]1O[C@@H](Oc2ccc(-c3coc4cc(O)cc(O)c4c3=O)cc2)[C@H](O)[C@@H](O)[C@@H]1O
